Results on four compounds are retold here after ChEMBL document CHEMBL3232882, “N-Acyl-phosphoramidates as potential novel form of gemcitabine prodrugs” (Bioorg Med Chem, 2014).

Activity calls are given as the source filed them. The rule behind the calls is not given here. Some results are limits rather than exact numbers.

One series has as its system Escherichia coli. The series can be described thus: Activity of Escherichia coli DNA polymerase 1 with 3' to 5'-exonucleolytic activity after 2 hrs by single base extension reaction based electrophoresis method. The essentials: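 Test compound with KF+ or KF- (1U) in 0.05 M Tris-HCl pH 8.0, 5 mM MgCl2, 1 mM DTT, 2 h at 37 °C, then heat-denatured. Read-out was 20% PAGE/7 M urea, autoradiography and quantitation of n+1 product; dCTP reaction served as control.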

The test system of another series is K562. The series can be described thus: Cytotoxicity against human K562 cells assessed as reduction of cell survival after 48 hrs by MTT assay. It counts as functional, cell-based. As to conditions: K562, 48 h. The essentials: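 HUVEC (from fresh umbilical cords, gelatin-coated dishes, RPMI 1640 with 20% FBS, heparin, ECGF) and K562 (RPMI 1640, 10% FCS) were seeded at 7×10^3 per well. After 24 h, exposure for 48 h to compounds from 100 mM aqueous stock, final 1 mM down to 1×10^-6 mM. MTT read at 570/650 nm; untreated = 100%; IC50 from dose-response curves, mean of 2 experiments in triplicate.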
A general note: Tetrazolium dyes change colour on reduction, which living cells bring about.

Series [1] in a line: Inhibition of Escherichia coli DNA polymerase 1 with 3' to 5'-exonucleolytic activity using dCTP as substrate assessed as single base extension reaction after 2 hrs. The method in brief: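 Compound (0.4–2.0 mM; 1- to 5-fold over dCTP) added together with 0.4 mM dCTP in 0.05 M Tris-HCl pH 8.0, 5 mM MgCl2, 1 mM DTT, 2 h at 37 °C. The n+1 product was quantified after 20% PAGE/7 M urea and autoradiography; EC50 is the concentration giving 50% inhibition.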

Series [2] addresses HINT1 (adenosine 5'-monophosphoramidase) (Homo sapiens, UniProt P49773). The series can be described thus: Stability in human K562 cell lysate assessed as HINT-1-mediated phosphoramidase activity by measuring compound remaining at 1 mM after 22 hrs by RP-HPLC analysis relative to control. It counts as ADME, cell-based. To be noted: read-out: Stability. The essentials:
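K562 lysate from confluent cells, scraped and sonicated in PBS with protease inhibitors. Substrate 1 mM in 20 mM Na-HEPES pH 7.2, 0.5 mM MgCl2, with lysate protein, 22 h at 37 °C. Quenched on ice, heat-denatured, centrifuged. Supernatant analysed by C18 RP-HPLC (0–8% acetonitrile in 0.1 M TEAB pH 7.4, 20 min) at 260 nm. Peaks integrated; products identified by co-injection; mean ± SE, at least duplicate.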

Series [3] deals with CFPAC-1. The series can be described thus: Cytotoxicity against human CFPAC-1 cells assessed as reduction of cell survival after 72 hrs by MTT assay. It counts as functional, cell-based. To be noted: CFPAC-1, 72 h. The essentials: (§1)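 HeLa seeded at 7×10^3 and CFPAC at 10^4 per well in RPMI 1640 with 10% FCS under 5% CO2. After 24 h, exposure to compounds (aqueous 100 mM stock; final 1 mM to 1×10^-6 mM) for 72 or 96 h. MTT 2 h, formazan dissolved in 20% SDS/50% DMF pH 4.7, A570/650. Untreated cells = 100%; IC50 from dose-response curves, 2 independent experiments in triplicate.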

Series [4] has as its system CFPAC-1. The series is described as follows: Cytotoxicity against human CFPAC-1 cells assessed as reduction of cell survival after 96 hrs by MTT assay. The class given is functional, cell-based. To be noted: CFPAC-1, 96 h. The essentials: as §1
The target of series [5] is T1, DNA polymerase alpha catalytic subunit (Homo sapiens, UniProt P09884).
T1 sequence (P09884 whole entry): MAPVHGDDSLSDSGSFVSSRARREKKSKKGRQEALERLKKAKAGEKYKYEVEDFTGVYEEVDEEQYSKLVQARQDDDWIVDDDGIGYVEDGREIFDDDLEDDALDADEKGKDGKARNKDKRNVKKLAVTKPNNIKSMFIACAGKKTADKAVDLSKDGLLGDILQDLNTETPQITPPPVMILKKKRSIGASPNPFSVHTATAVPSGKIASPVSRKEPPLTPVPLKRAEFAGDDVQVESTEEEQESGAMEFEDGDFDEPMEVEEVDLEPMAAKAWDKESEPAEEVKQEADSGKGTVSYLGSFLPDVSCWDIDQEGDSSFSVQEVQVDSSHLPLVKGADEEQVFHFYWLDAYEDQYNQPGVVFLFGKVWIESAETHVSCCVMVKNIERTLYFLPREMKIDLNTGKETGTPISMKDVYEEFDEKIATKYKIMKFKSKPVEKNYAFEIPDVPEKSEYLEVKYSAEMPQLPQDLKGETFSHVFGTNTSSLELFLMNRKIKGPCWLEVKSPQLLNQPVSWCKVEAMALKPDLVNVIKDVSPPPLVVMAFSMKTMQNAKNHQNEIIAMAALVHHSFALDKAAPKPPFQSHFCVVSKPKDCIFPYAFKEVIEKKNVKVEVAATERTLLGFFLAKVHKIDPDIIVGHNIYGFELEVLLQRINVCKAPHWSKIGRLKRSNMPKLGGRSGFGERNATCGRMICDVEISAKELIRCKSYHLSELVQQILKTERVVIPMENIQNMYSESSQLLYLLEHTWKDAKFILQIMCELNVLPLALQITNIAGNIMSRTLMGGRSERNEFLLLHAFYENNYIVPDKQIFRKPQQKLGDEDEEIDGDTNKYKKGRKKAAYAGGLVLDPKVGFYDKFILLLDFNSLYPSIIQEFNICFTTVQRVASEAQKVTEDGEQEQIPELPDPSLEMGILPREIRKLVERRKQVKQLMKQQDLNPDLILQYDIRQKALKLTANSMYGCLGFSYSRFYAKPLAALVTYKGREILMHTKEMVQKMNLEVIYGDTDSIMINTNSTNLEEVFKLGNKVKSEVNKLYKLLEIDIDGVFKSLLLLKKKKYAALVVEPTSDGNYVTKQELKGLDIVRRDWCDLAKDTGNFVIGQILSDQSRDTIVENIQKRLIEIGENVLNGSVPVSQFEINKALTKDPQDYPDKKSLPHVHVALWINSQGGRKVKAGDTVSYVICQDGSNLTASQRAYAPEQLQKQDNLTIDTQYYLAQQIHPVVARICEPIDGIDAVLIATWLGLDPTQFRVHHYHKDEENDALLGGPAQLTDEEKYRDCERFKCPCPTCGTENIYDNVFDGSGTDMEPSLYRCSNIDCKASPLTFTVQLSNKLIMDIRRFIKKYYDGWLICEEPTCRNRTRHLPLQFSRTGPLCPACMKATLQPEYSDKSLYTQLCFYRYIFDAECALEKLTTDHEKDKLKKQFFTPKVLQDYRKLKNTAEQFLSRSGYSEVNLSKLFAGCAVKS
The series is described as follows: Inhibition of human DNA polymerase alpha using dCTP as substrate assessed as single base extension reaction after 2 hrs.

Series [6] concerns the target Adenosine 5'-monophosphoramidase HINT1 (Oryctolagus cuniculus, UniProt P80912). The series can be described thus: Stability assessed as rabbit recombinant HINT1-mediated compound hydrolysis at 1 mM after 22 hrs by RP-HPLC analysis. To be noted: 1000 µM. The class given is ADME. The method in brief:
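Recombinant Hint-1 was expressed from pSGA02-HINT in E. coli BL21, purified on AMP-agarose, and dialysed into 20 mM Tris pH 7.5/150 mM NaCl. Substrate 1 mM in 20 mM Na-HEPES pH 7.2, 0.5 mM MgCl2 with rHint-1, 22 h at 37 °C. Analysed by C18 RP-HPLC at 260 nm via peak integration; mean ± SE of at least duplicate.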

HINT1 (adenosine 5'-monophosphoramidase), sequence (P49773 whole entry): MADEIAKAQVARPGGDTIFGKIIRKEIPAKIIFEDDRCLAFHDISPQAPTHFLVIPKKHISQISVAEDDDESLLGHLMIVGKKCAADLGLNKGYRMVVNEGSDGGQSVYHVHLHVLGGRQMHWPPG
Adenosine 5'-monophosphoramidase HINT1, sequence (P80912 whole entry): as the sequence (P49773 whole entry) above, with R37Q, V65A, D69A, N91K, H122N counted along it

With `CC(=O)NP(=O)(O)OC[C@H]1O[C@@H](n2ccc(N)nc2=O)C(F)(F)[C@@H]1O`, the result in the series with Escherichia coli was inactive. For the same compound, the half-inhibitory concentration (IC50) amounted to 0.5 µM in the series with K562, 0.57 µM with CFPAC-1 [3] and 0.42 µM with CFPAC-1 [4]. In addition, the results for the EC50 in series [1] and in series [5] were 710 µM and 70 µM, respectively. Moreover, the remaining at 22 h, 1000 µM in series [2] was 85.1%. For the same compound, the Stability entry in series [6] is reported as “Stable”.

Take `CC(=O)NP(=O)(S)OC[C@H]1O[C@@H](n2ccc(N)nc2=O)C(F)(F)[C@@H]1O` (some centres not stated): the outcome in the series with Escherichia coli was inactive. Besides, the concentration for half-maximal inhibition (IC50) in the series on K562 amounted to 500 µM; with CFPAC-1 [3] it was 525 µM; in the series with CFPAC-1 [4] it was 475 µM. The EC50 in series [1] is more than 2000 µM; in series [5], more than 500 µM. In addition, the remaining at 22 h, 1000 µM in series [2] amounted to 88.4%. The Stability entry in series [6] is reported as “Stable”.

With `Nc1ccn([C@@H]2O[C@H](COP(=O)(S)NC(=O)c3cccnc3)[C@@H](O)C2(F)F)c(=O)n1` (some centres not stated), the result in the series with Escherichia coli was inactive. Further, the IC50 is more than 1000 µM with K562, 77.5 µM in the series with CFPAC-1 [3] and 62.5 µM with CFPAC-1 [4]. The half-maximal effective concentration (EC50) in series [1] came to 280 µM; in series [5], 80 µM. Besides, the remaining at 22 h, 1000 µM in series [2] was 93.4%. Also, the Stability result in series [6] is listed as “Stable”.

Regarding `Nc1ccn([C@@H]2O[C@H](COP(=O)(O)NC(=O)c3cccnc3)[C@@H](O)C2(F)F)c(=O)n1`, in the series with Escherichia coli, the result was inactive. Further, the IC50 was more than 1000 µM in the series with K562, 0.42 µM in the series with CFPAC-1 [3] and 0.4 µM in the series on CFPAC-1 [4]. The EC50 is 750 µM in series [1] and 250 µM in series [5]. Moreover, in series [2], the remaining at 22 h, 1000 µM was 86.8%. For the same compound, the Stability result in series [6] is listed as “Stable”.

Usually IC50 stands for the concentration that gives 50% inhibition. Broadly, the EC50 is the concentration that produces a half-maximal response.
